Results on 29 compounds are retold here after ChEMBL document CHEMBL1221306, “Synthesis, activity, and pharmacokinetic properties of a series of conformationally-restricted thiourea analogs as novel hepatitis C virus inhibitors” (Bioorg Med Chem, 2010).

Each structure is given as a SMILES string. A value given as a limit tells only on which side of the number the result lay.

Data set [1] is described as follows: Cytotoxicity against human HuH7 cells after 24 hrs. The format is cell-based, Huh-7.
Another data set has as its system Hepatitis C virus. In words: Antiviral activity against HCV1b infected in human HuH7 cells assessed as inhibition of viral replication after 24 hrs. The conditions noted are these: genotype 1b, Huh-7, 24 h. The format is functional, organism-based, Hepacivirus hominis.
Data set [2] is described as follows: AUC in Sprague-Dawley rat at 25 mg/kg, po. The note with it: plasma. On the set-up: dose 25 mg/kg, route oral. The format is ADME, organism-based. In short, it runs like this: (§1)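 Male rats (330–380 g, 9–10 weeks old, n = 3) were given the compound as a solution in DMA/propylene glycol (20:80, v/v), either iv at 5 mg/kg or po at 25 mg/kg. Rats were fasted and had jugular-vein cannulae. Blood was sampled at 0, 2, 5 (iv only) and 15 min, 30 min, and 1, 2, 4, 6, 8 and 24 h. Plasma was assayed by HPLC–MS/MS and analysed non-compartmentally.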

Data set [3] is described as follows: Half life in Sprague-Dawley rat at 25 mg/kg, po. The format is ADME, organism-based. On the set-up: dose 25 mg/kg, route oral. The conditions noted are these: in vivo. In short, it runs like this:
as §1

Data set [4] is described as follows: Tmax in Sprague-Dawley rat at 25 mg/kg, po. The format is ADME, organism-based. On the set-up: dose 25 mg/kg, route oral. The note with it: in vivo. The gist of the method:
as §1

The nature of data set [5]: Cmax in Sprague-Dawley rat at 25 mg/kg, po. The conditions noted are these: in vivo. On the set-up: dose 25 mg/kg, route oral. Type of data set: ADME, organism-based. The gist of the method: as §1
The nature of data set [6]: AUC in Sprague-Dawley rat at 5 mg/kg, iv. Type of data set: ADME, organism-based. On the set-up: dose 5 mg/kg, route intravenous. The note with it: plasma. The gist of the method: as §1
A short description of data set [7]: Half life in Sprague-Dawley rat at 5 mg/kg, iv. Type of data set: ADME, organism-based. On the set-up: dose 5 mg/kg, route intravenous. The conditions noted are these: in vivo. In short, it runs like this: as §1
Data set [8] can be described thus: Oral bioavailability in Sprague-Dawley rat at 25 mg/kg. The format is ADME, organism-based. The note with it: in vivo. In short, it runs like this:
as §1

A short description of data set [9]: Volume of distribution at steady state in Sprague-Dawley rat at 5 mg/kg, iv. The format is ADME, organism-based. On the set-up: dose 5 mg/kg, route intravenous. The conditions noted are these: in vivo, read-out: Vdss. In short, it runs like this:
as §1

Data set [10] in a line: Clearance in Sprague-Dawley rat at 5 mg/kg, iv. The format is ADME, organism-based. The note with it: in vivo. On the set-up: dose 5 mg/kg, route intravenous. In short, it runs like this: as §1

As to `NC(=S)Nc1ccc2c(c1)Cc1cc(N)ccc1-2`, the 50% cytotoxic concentration (CC50) at 24 h in data set [1] is > 50 µM. Also, in the data set on Hepatitis C virus, the concentration for a half-maximal effect (EC50) is > 50 µM.
Regarding `NC(=S)Nc1ccc2c(c1)Cc1cc(N(Cc3ccccc3)Cc3ccccc3)ccc1-2`, the CC50 at 24 h in data set [1] amounted to 35.6 µM. In addition, the EC50 with Hepatitis C virus is 0.39 µM.
`S=C(Nc1cccnc1)Nc1ccc2c(c1)Cc1cc(Br)ccc1-2` showed a CC50 at 24 h in data set [1] of 19.7 µM. Besides, the EC50 in the data set on Hepatitis C virus is > 50 µM.
Taken in the same sequence, the figures for `CCNC(=S)Nc1ccc2c(c1)Cc1cc(Br)ccc1-2` were > 50 µM and > 50 µM.
`CCCCN(CCCC)c1ccc2c(c1)Cc1cc(NC(N)=S)ccc1-2` showed a cytotoxic concentration (CC50) at 24 h in [1] of 40.7 µM. Also, the concentration giving a half-maximal response (EC50) in the data set on Hepatitis C virus worked out at 0.72 µM.
As for `S=C(Nc1ccc(N2CCOCC2)cc1)Nc1ccc2c(c1)Cc1cc(Br)ccc1-2`, the CC50 at 24 h in data set [1] stood at 18.1 µM. For the same compound, the EC50 in the data set on Hepatitis C virus is 34.1 µM.
Consider `NC(=S)Nc1ccc2oc(=O)c3ccccc3c2c1`, for which, in [1], the CC50 at 24 h is > 50 µM. Further, the EC50 in the data set on Hepatitis C virus is > 50 µM.
Take `NC(=S)Nc1ccc2c(c1)Cc1cc(Br)ccc1-2`: the cytotoxic concentration (CC50) at 24 h in [1] is > 50 µM. For the same compound, the exposure (AUC) in data set [2] was found to be 294 ng·h/mL; in data set [6], 4940 ng·h/mL. For the same compound, the figures for the half-life in data set [3] and in [7] were 3.8 h and 2.6 h, respectively. Besides, the Tmax in data set [4] worked out at 0.7 h. The peak level in data set [5] (Cmax) was 106 ng/mL. In data set [8], this compound displayed a bioavailability of 1.2%. In the data set with Hepatitis C virus, the 50% effective concentration (EC50) worked out at 0.3 µM. Besides, the Vd in data set [9] is 2.8 L/kg. In data set [10], this compound returned a clearance of 17 mL/min/kg.
On to `COc1cc2c(cc1NC(N)=S)oc1ccccc12`, for which the cytotoxic concentration (CC50) at 24 h in [1] was > 50 µM. Also, in the data set on Hepatitis C virus, the EC50 is 5.51 µM.
Turning to `NC(=S)Nc1ccc2c(c1)C(=O)c1cc(Br)ccc1-2`, the 50% cytotoxic concentration (CC50) at 24 h in data set [1] was > 50 µM. In addition, the exposure (AUC) in [2] is 43 ng·h/mL; in data set [6], 655 ng·h/mL. The half-life was 1.7 h in [3] and 1.4 h in data set [7]. Further, the Tmax in data set [4] came out at 0.25 h. This compound also showed a maximum concentration (Cmax) in data set [5] of 65.3 ng/mL. Further, the bioavailability in data set [8] is 1.3%. Moreover, in the data set with Hepatitis C virus, the concentration for a half-maximal effect (EC50) came to 0.57 µM. Moreover, the Vd in data set [9] is 2 L/kg. Moreover, the clearance in data set [10] came to 127 mL/min/kg.
As to `CCCN(CCC)c1ccc2c(c1)Cc1cc(NC(N)=S)ccc1-2`, in data set [1], the 50% cytotoxic concentration (CC50) at 24 h turned out to be 19.5 µM. In the data set with Hepatitis C virus, the EC50 is 0.44 µM.
For the compound `NC(=S)Nc1ccc2nn[nH]c2c1`, the 50% cytotoxic concentration (CC50) at 24 h in [1] is > 50 µM. Besides, the EC50 in the data set with Hepatitis C virus is > 50 µM.
On to `NC(=S)Nc1cccc(Oc2ccccc2)c1`, for which the CC50 at 24 h in [1] is > 50 µM.
As for `CCN(CC)c1ccc2c(c1)Cc1cc(NC(N)=S)ccc1-2`, the CC50 at 24 h in data set [1] is > 50 µM. For the same compound, the EC50 in the data set on Hepatitis C virus came to 0.83 µM.
With `S=C(Nc1ccccc1)Nc1ccc2c(c1)Cc1cc(Br)ccc1-2`, half-maximal cytotoxicity in data set [1] (CC50 at 24 h) was put at 46.2 µM. Further, in the data set with Hepatitis C virus, the concentration for a half-maximal effect (EC50) worked out at 42.8 µM.
With `NC(=S)Nc1ccc2c(c1)N1CCN=C1S2`, in data set [1], the CC50 at 24 h was > 50 µM. In the data set on Hepatitis C virus, the EC50 is > 50 µM.
Consider `NC(=S)Nc1ccc2c(c1)Cc1ccccc1-2`, for which, in data set [1], the CC50 at 24 h is > 50 µM. Further, the EC50 in the data set on Hepatitis C virus is 2.09 µM.
As to `CCCNc1ccc2c(c1)Cc1cc(NC(N)=S)ccc1-2`, in [1], the half-maximal cytotoxic concentration (CC50) at 24 h was > 50 µM. In addition, the EC50 with Hepatitis C virus was 0.42 µM.
For the compound `NC(=S)Nc1ccc2cn[nH]c2c1`, the cytotoxic concentration (CC50) at 24 h in data set [1] was > 50 µM. Further, in the data set on Hepatitis C virus, the 50% effective concentration (EC50) was > 50 µM.
Consider `NC(=S)Nc1ccc2c(c1)Cc1cc(NCc3ccccc3)ccc1-2`, for which the CC50 at 24 h in data set [1] is > 50 µM. Moreover, the EC50 in the data set on Hepatitis C virus was determined as 0.49 µM.
The corresponding values for `S=C(NCc1ccccc1)Nc1ccc2c(c1)Cc1cc(Br)ccc1-2` are > 50 µM and > 50 µM.
As to `NC(=O)Nc1ccc2c(c1)Cc1cc(Br)ccc1-2`, the 50% cytotoxic concentration (CC50) at 24 h in data set [1] is > 50 µM. The EC50 with Hepatitis C virus is > 50 µM.
For the compound `CN(C)c1ccc2c(c1)Cc1cc(NC(N)=S)ccc1-2`, the CC50 at 24 h in [1] is > 50 µM. Besides, the EC50 with Hepatitis C virus came out at 1.11 µM.
For the compound `NC(=S)Nc1ccc2c(c1)-c1ccccc1C2=O`, in data set [1], the CC50 at 24 h was > 50 µM. Besides, in the data set with Hepatitis C virus, the EC50 was found to be 21 µM.
On to `CNC(=S)Nc1ccc2c(c1)Cc1cc(Br)ccc1-2`, for which the 50% cytotoxic concentration (CC50) at 24 h in [1] was > 50 µM. For the same compound, the concentration for a half-maximal effect (EC50) in the data set on Hepatitis C virus is > 50 µM.
With `S=C(Nc1ccc2c(c1)Cc1cc(Br)ccc1-2)Nc1cccc2ccccc12`, the 50% cytotoxic concentration (CC50) at 24 h in [1] was > 50 µM. Moreover, the 50% effective concentration (EC50) in the data set with Hepatitis C virus is 15.4 µM.
As for `NC(=S)Nc1ccc2[nH]ncc2c1`, in data set [1], the CC50 at 24 h is > 50 µM. Moreover, the concentration giving a half-maximal response (EC50) in the data set with Hepatitis C virus was > 50 µM.
Take `CCCCNc1ccc2c(c1)Cc1cc(NC(N)=S)ccc1-2`: the CC50 at 24 h in data set [1] was > 50 µM. In addition, in the data set with Hepatitis C virus, the EC50 amounted to 0.38 µM.
On to `CCn1c2ccccc2c2cc(NC(N)=S)ccc21`, for which the CC50 at 24 h in data set [1] is > 50 µM. Besides, in the data set on Hepatitis C virus, the concentration giving a half-maximal response (EC50) was 7.55 µM.
